Assays:
SF-539 = test: Antitumor activity against human SF539 cells after 48 hrs; format: functional; conditions: SF-539, 48 h
How it was run: (§1)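 Tested in the NCI 60 human tumour cell line screen, with continuous drug exposure for 48 h. Values include LC50 derived from the screen.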

ASPC1 = test: Antitumor activity against p53 null human ASPC1 cells; format: functional, cell-based
PC-3 [1] = test: Antitumor activity against PC3 cells expressing mutated p53; format: functional, cell-based; conditions: Homo sapiens
How it was run: (§2)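 Compounds tested as tri(methanesulfonate) salts, soluble in water and dilute buffers. Human tumour cells carrying wild-type or mutated p53 were exposed for 5 days, and viability was read by MTT assay. GI50, TGI and LC50 were calculated from the MTT data. Values are means ± SD of at least three independent experiments, with coefficients of variation of 10–20%.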

NCI-H226 = test: Antitumor activity against human NCI-H226 cells after 48 hrs; format: functional; conditions: NCI-H226, 48 h; how it was run: as §1
HCT-116 = test: Growth inhibition of human HCT116 cells after 5 days by MTT assay; format: functional; conditions: HCT-116, 120 h
How it was run: (§3)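 MTT assay after 5 day continuous exposure. GI50, TGI and LC50 calculated from the MTT data. Means ± SD of at least three independent experiments; coefficients of variation 10-20%. Compounds used as tri(methanesulfonate) salts.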

UACC-62 = test: Antitumor activity against human UACC62 cells after 48 hrs; format: functional; conditions: UACC-62, 48 h
How it was run: (§4)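 NCI 60 human tumour cell line screen; 48 h continuous drug exposure. Compounds tested as tri(methanesulfonate) salts, soluble in water and dilute buffers. Dilute solutions are light-sensitive and adsorb to glass or quartz.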

UO-31 = test: Antitumor activity against human UO31 cells after 48 hrs; format: functional; conditions: UO-31, 48 h; how it was run: as §4
786-0 = test: Antitumor activity against human 786-0 cells after 48 hrs; format: functional; conditions: 786-0, 48 h; how it was run: as §1
PC-3 [2] = test: Antitumor activity against human PC3 cells after 48 hrs; format: functional; conditions: PC-3, 48 h; how it was run: as §1
HOP-92 = test: Antitumor activity against human HOP92 cells after 48 hrs; format: functional; conditions: HOP-92, 48 h; how it was run: as §1
SR = test: Antitumor activity against human SR cells after 48 hrs; format: functional; how it was run: as §4
OVCAR-3 = test: Antitumor activity against human OVCAR-3 cells after 48 hrs; format: functional; conditions: OVCAR-3, 48 h; how it was run: as §1
RKO = test: Antitumor activity against human RKO cells expressing wild type p53; format: functional; conditions: read-out: LC50 (the source's name); how it was run: as §2
NCI-H522 = test: Antitumor activity against human NCI-H522 cells after 48 hrs; format: functional; conditions: NCI-H522, 48 h; how it was run: as §1
[3] = Apparent volume of distribution in F344 rat at 20 mg/kg, iv; format: ADME, organism-based; parameters: dose 20 mg/kg, route intravenous; conditions: in vivo
How it was run: (§5)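 Single i.v. dose of 20 mg/kg to ncr nu/nu mice and an F344 rat. Plasma concentrations followed over time and fitted by nonlinear regression to give distribution and elimination phases, AUC and apparent volumes of distribution. Detection limit 50 nM.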

[4] = Antitumor activity against human 10.05 cells expressing mutated p53; format: functional, cell-based; how it was run: as §2
EKVX = test: Antitumor activity against human EKVX cells after 48 hrs; format: functional; how it was run: as §1
Malme-3M = test: Antitumor activity against human MALME-3M cells after 48 hrs; format: functional; how it was run: as §1
CCRF-CEM = test: Antitumor activity against human CCRF-CEM cells after 48 hrs; format: functional; how it was run: as §1
IGROV-1 = test: Antitumor activity against human IGROV1 cells after 48 hrs; format: functional; conditions: IGROV-1, 48 h; how it was run: as §1
HCC 2998 = test: Antitumor activity against human HCC2998 cells after 48 hrs; format: functional; conditions: HCC 2998, 48 h; how it was run: as §1
MDA-MB-435 = test: Antitumor activity against human MDA-MB-435 cells after 48 hrs; format: functional; conditions: MDA-MB-435, 48 h; how it was run: as §1
SF-295 = test: Antitumor activity against human SF295 cells after 48 hrs; format: functional; conditions: SF-295, 48 h; how it was run: as §1
COLO 205 = test: Antitumor activity against human COLO205 cells after 48 hrs; format: functional; conditions: COLO 205, 48 h; how it was run: as §1
SW-620 = test: Antitumor activity against human SW620 cells after 48 hrs; format: functional; conditions: SW-620, 48 h; how it was run: as §4
LOX IMVI = test: Antitumor activity against human LOX IMVI cells after 48 hrs; format: functional; how it was run: as §1
[5] = Growth inhibition of human Hep3B cells after 5 days by MTT assay; format: functional, Hep 3B2; conditions: 120 h; how it was run: as §3
HT-29 [6] = test: Growth inhibition of human HT29 cells after 5 days by MTT assay; format: functional; conditions: HT-29, 120 h; how it was run: as §3
[7] = Antitumor activity against human NCI-H322 cells after 48 hrs; format: functional; conditions: NCI-H322, 48 h; how it was run: as §1
NCI-H460 = test: Antitumor activity against human NCI-H460 cells after 48 hrs; format: functional; conditions: NCI-H460, 48 h; how it was run: as §1
HT-29 [8] = test: Antitumor activity against human HT29 cells after 48 hrs; format: functional; conditions: HT-29, 48 h; how it was run: as §1
[9] = Drug level in F344 rat plasma at 20 mg/kg, iv after 4 hrs; format: ADME, organism-based; parameters: dose 20 mg/kg, route intravenous; how it was run: as §5
U-251 = test: Antitumor activity against human U251 cells after 48 hrs; format: functional; conditions: U-251, 48 h; how it was run: as §4
SK-MEL-28 = test: Antitumor activity against human SK-MEL-28 cells after 48 hrs; format: functional; conditions: SK-MEL-28, 48 h; how it was run: as §1
[10] = read-out: Log LC50 (the source's name) (converted)
[11] = read-out: LC50 (the source's name)

SMILES: COc1ccc2c(c1)c(=O)c1c(NCCCN3CCN(CCCN4C(=O)c5cccc6cc([N+](=O)[O-])cc(c56)C4=O)CC3)ccc3ncn2c31.CS(=O)(=O)O
- GI50 (SF-539): 2.75 nM
- CC50 (SF-539; [10]): > 1000 nM
- TGI (SF-539; read-out: Log TGI (converted)): 25.1 nM
- IC50 (ASPC1): 70 nM
- IC50 (PC-3 [1]): 45 nM
- GI50 (NCI-H226): 1.32 nM
- CC50 (NCI-H226; [10]): > 1000 nM
- TGI (NCI-H226; read-out: Log TGI (converted)): 32.4 nM
- GI50 (HCT-116): 1 nM
- LC50 (HCT-116): 30 nM
- GI50 (UACC-62): 3.31 nM
- CC50 (UACC-62; [10]): > 1000 nM
- TGI (UACC-62; read-out: Log TGI (converted)): 55 nM
- GI50 (UO-31): 2.69 nM
- CC50 (UO-31; [10]): > 1000 nM
- TGI (UO-31; read-out: Log TGI (converted)): 17.8 nM
- GI50 (786-0): 5.25 nM
- CC50 (786-0; [10]): > 1000 nM
- TGI (786-0; read-out: Log TGI (converted)): > 1000 nM
- GI50 (PC-3 [2]): 3.09 nM
- CC50 (PC-3 [2]; [10]): > 1000 nM
- TGI (PC-3 [2]; read-out: Log TGI (converted)): 339 nM
- GI50 (HOP-92): 5.13 nM
- CC50 (HOP-92; [10]): > 1000 nM
- TGI (HOP-92; read-out: Log TGI (converted)): 63.1 nM
- GI50 (SR): < 0.1 nM
- CC50 (SR; [10]): 17 nM
- TGI (SR; read-out: Log TGI (converted)): < 0.1 nM
- GI50 (OVCAR-3): 50.1 nM
- CC50 (OVCAR-3; [10]): > 1000 nM
- TGI (OVCAR-3; read-out: Log TGI (converted)): > 1000 nM
- CC50 (RKO): 25 nM
- GI50 (NCI-H522): 4.17 nM
- CC50 (NCI-H522; [10]): > 1000 nM
- TGI (NCI-H522; read-out: Log TGI (converted)): 151 nM
- Vd [3]: 138 L/kg
- IC50 [4]: 90 nM
- GI50 (EKVX): 3.31 nM
- CC50 (EKVX; [10]): > 1000 nM
- TGI (EKVX; read-out: Log TGI (converted)): 58.9 nM
- GI50 (Malme-3M): 6.03 nM
- CC50 (Malme-3M; [10]): > 1000 nM
- TGI (Malme-3M; read-out: Log TGI (converted)): 95.5 nM
- GI50 (CCRF-CEM): 4.07 nM
- CC50 (CCRF-CEM; [10]): > 1000 nM
- TGI (CCRF-CEM; read-out: Log TGI (converted)): 97.7 nM
- GI50 (IGROV-1): 3.39 nM
- CC50 (IGROV-1; [10]): > 1000 nM
- TGI (IGROV-1; read-out: Log TGI (converted)): 51.3 nM
- GI50 (HCC 2998): 11.5 nM
- CC50 (HCC 2998; [10]): > 1000 nM
- TGI (HCC 2998; read-out: Log TGI (converted)): > 1000 nM
- GI50 (MDA-MB-435): 7.41 nM
- CC50 (MDA-MB-435; [10]): > 1000 nM
- TGI (MDA-MB-435; read-out: Log TGI (converted)): > 1000 nM
- GI50 (SF-295): 1 nM
- CC50 (SF-295; [10]): > 1000 nM
- TGI (SF-295; read-out: Log TGI (converted)): 79.4 nM
- GI50 (COLO 205): 6.31 nM
- CC50 (COLO 205; [10]): > 1000 nM
- TGI (COLO 205; read-out: Log TGI (converted)): > 1000 nM
- GI50 (SW-620): 0.676 nM
- CC50 (SW-620; [10]): > 1000 nM
- TGI (SW-620; read-out: Log TGI (converted)): > 1000 nM
- GI50 (LOX IMVI): 1.86 nM
- CC50 (LOX IMVI; [10]): > 1000 nM
- TGI (LOX IMVI; read-out: Log TGI (converted)): 77.6 nM
- GI50 [5]: 2.5 nM
- CC50 [5, 11]: 50 nM
- GI50 (HT-29 [6]): 1 nM
- CC50 (HT-29 [6]; [11]): 80 nM
- GI50 [7]: 5.89 nM
- CC50 [7, 10]: > 1000 nM
- TGI ([7]; read-out: Log TGI (converted)): 309 nM
- GI50 (NCI-H460): 2.57 nM
- CC50 (NCI-H460; [10]): > 1000 nM
- TGI (NCI-H460; read-out: Log TGI (converted)): > 1000 nM
- GI50 (HT-29 [8]): 2.75 nM
- CC50 (HT-29 [8]; [10]): > 1000 nM
- TGI (HT-29 [8]; read-out: Log TGI (converted)): 295 nM
- concentration at 4 h [9]: 90 nM
- GI50 (U-251): 2.19 nM
- CC50 (U-251; [10]): > 1000 nM
- TGI (U-251; read-out: Log TGI (converted)): > 1000 nM
- GI50 (SK-MEL-28): 5.5 nM
- CC50 (SK-MEL-28; [10]): > 1000 nM
- TGI (SK-MEL-28; read-out: Log TGI (converted)): 933 nM
